Entries after “also recorded” stand apart in the source; their conditions may differ.
Assay: Phase I study NCT03854227: DLTs and adverse events
Assay type: in vivo, human
Method in brief: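 Open-label, multicentre first-in-human trial in adults (ECOG 0–1) with advanced or metastatic tumours. Oral test compound, q.d. or b.i.d., on an empty stomach in continuous 28-day cycles. Part 1 started at 0.5 mg q.d., with escalation guided by a two-parameter Bayesian logistic regression model on cycle 1 DLTs. Part 2 ran at 6 mg q.d. AEs were graded by CTCAE 5.0 and summarised descriptively by dose level.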

[1] = Part 2 N = 26, 6 mg q.d., any grade
[2] = Part 2 N = 26, 6 mg q.d., grade ≥3
[3] = overall (part 1 + part 2), N=54

Cc1ncnc2c1ccn2[C@@H]1C[C@H](Oc2cc(C(F)F)c(F)c3c2CNCC3)[C@@H](O)[C@H]1O [PF-06939999]
TRAE Anemia (Part 1 N = 28, any grade): 12 (43) n (%)
TRAE Any (Part 1 N = 28, any grade): 24 (86) n (%)
TRAE Decreased appetite (Part 1 N = 28, any grade): 6 (21) n (%)
TRAE Dysgeusia (Part 1 N = 28, any grade): 9 (32) n (%)
TRAE Dyspepsia (Part 1 N = 28, any grade): 2 (7) n (%)
TRAE Fatigue (Part 1 N = 28, any grade): 9 (32) n (%)
TRAE Hypomagnesemia (Part 1 N = 28, any grade): 4 (14) n (%)
TRAE Leukopenia (Part 1 N = 28, any grade): 3 (11) n (%)
TRAE Nausea (Part 1 N = 28, any grade): 8 (29) n (%)
TRAE Neutropenia (Part 1 N = 28, any grade): 3 (11) n (%)
TRAE Thrombocytopenia (including platelet count decreased) (Part 1 N = 28, any grade): 9 (32) n (%)
TRAE Vomiting (Part 1 N = 28, any grade): 1 (4) n (%)
TRAE Weight decreased (Part 1 N = 28, any grade): 0 n (%)
TRAE Anemia (Part 1 N = 28, grade ≥3): 8 (29) n (%)
TRAE Any (Part 1 N = 28, grade ≥3): 12 (43) n (%)
TRAE Decreased appetite (Part 1 N = 28, grade ≥3): 0 n (%)
TRAE Dysgeusia (Part 1 N = 28, grade ≥3): 0 n (%)
TRAE Dyspepsia (Part 1 N = 28, grade ≥3): 0 n (%)
TRAE Fatigue (Part 1 N = 28, grade ≥3): 2 (7) n (%)
TRAE Hypomagnesemia (Part 1 N = 28, grade ≥3): 0 n (%)
TRAE Leukopenia (Part 1 N = 28, grade ≥3): 0 n (%)
TRAE Nausea (Part 1 N = 28, grade ≥3): 0 n (%)
TRAE Neutropenia (Part 1 N = 28, grade ≥3): 1 (4) n (%)
TRAE Thrombocytopenia (including platelet count decreased) (Part 1 N = 28, grade ≥3): 6 (21) n (%)
TRAE Vomiting (Part 1 N = 28, grade ≥3): 0 n (%)
TRAE Weight decreased (Part 1 N = 28, grade ≥3): 0 n (%)
TRAE Anemia [1]: 11 (42) n (%)
TRAE Any [1]: 21 (81) n (%)
TRAE Decreased appetite [1]: 7 (27) n (%)
TRAE Dysgeusia [1]: 3 (12) n (%)
TRAE Dyspepsia [1]: 4 (15) n (%)
TRAE Fatigue [1]: 6 (23) n (%)
TRAE Hypomagnesemia [1]: 1 (4) n (%)
TRAE Leukopenia [1]: 2 (8) n (%)
TRAE Nausea [1]: 9 (35) n (%)
TRAE Neutropenia [1]: 1 (4) n (%)
TRAE Thrombocytopenia (including platelet count decreased) [1]: 13 (50) n (%)
TRAE Vomiting [1]: 3 (12) n (%)
TRAE Weight decreased [1]: 3 (12) n (%)
TRAE Anemia [2]: 7 (27) n (%)
TRAE Any [2]: 11 (42) n (%)
TRAE Decreased appetite [2]: 0 n (%)
TRAE Dysgeusia [2]: 0 n (%)
TRAE Dyspepsia [2]: 0 n (%)
TRAE Fatigue [2]: 1 (4) n (%)
TRAE Hypomagnesemia [2]: 0 n (%)
TRAE Leukopenia [2]: 1 (4) n (%)
TRAE Nausea [2]: 0 n (%)
TRAE Neutropenia [2]: 1 (4) n (%)
TRAE Thrombocytopenia (including platelet count decreased) [2]: 6 (23) n (%)
TRAE Vomiting [2]: 0 n (%)
TRAE Weight decreased [2]: 0 n (%)
TRAE Anemia (Total N = 54, any grade): 23 (43) n (%)
TRAE Any (Total N = 54, any grade): 45 (83) n (%)
TRAE Decreased appetite (Total N = 54, any grade): 13 (24) n (%)
TRAE Dysgeusia (Total N = 54, any grade): 12 (22) n (%)
TRAE Dyspepsia (Total N = 54, any grade): 6 (11) n (%)
TRAE Fatigue (Total N = 54, any grade): 15 (28) n (%)
TRAE Hypomagnesemia (Total N = 54, any grade): 5 (9) n (%)
TRAE Leukopenia (Total N = 54, any grade): 5 (9) n (%)
TRAE Nausea (Total N = 54, any grade): 17 (32) n (%)
TRAE Neutropenia (Total N = 54, any grade): 4 (7) n (%)
TRAE Thrombocytopenia (including platelet count decreased) (Total N = 54, any grade): 22 (41) n (%)
TRAE Vomiting (Total N = 54, any grade): 4 (7) n (%)
TRAE Weight decreased (Total N = 54, any grade): 3 (6) n (%)
TRAE Anemia (Total N = 54, grade ≥3): 15 (28) n (%)
TRAE Any (Total N = 54, grade ≥3): 23 (43) n (%)
TRAE Decreased appetite (Total N = 54, grade ≥3): 0 n (%)
TRAE Dysgeusia (Total N = 54, grade ≥3): 0 n (%)
TRAE Dyspepsia (Total N = 54, grade ≥3): 0 n (%)
TRAE Fatigue (Total N = 54, grade ≥3): 3 (6) n (%)
TRAE Hypomagnesemia (Total N = 54, grade ≥3): 0 n (%)
TRAE Leukopenia (Total N = 54, grade ≥3): 1 (2) n (%)
TRAE Nausea (Total N = 54, grade ≥3): 0 n (%)
TRAE Neutropenia (Total N = 54, grade ≥3): 2 (4) n (%)
TRAE Thrombocytopenia (including platelet count decreased) (Total N = 54, grade ≥3): 12 (22) n (%)
TRAE Vomiting (Total N = 54, grade ≥3): 0 n (%)
TRAE Weight decreased (Total N = 54, grade ≥3): 0 n (%)
Patients who discontinued treatment due to AEs (all 54 patients, 6 patients): 11%
Recommended part 2 dose (RP2D) (oral, selected from safety and PK/PD modeling): 6 mg q.d.
Grade ≥3 TRAE Anemia [3]: 28%
Grade ≥3 TRAE Fatigue [3]: 6%
Grade ≥3 TRAE Neutropenia [3]: 4%
Grade ≥3 TRAE thrombocytopenia/platelet count decreased [3]: 22%
TRAE dysgeusia, any grade (part 1 + part 2, N=54): 22%
TRAE fatigue, any grade (part 1 + part 2, N=54): 28%
TRAE nausea, any grade (part 1 + part 2, N=54): 32%
TRAE thrombocytopenia, any grade (part 1 + part 2, N=54): 41%
DLT (part 1, 0.5 mg b.i.d., N=1): 0 n (%)
Grade ≥3 TRAE Anemia (part 1, 0.5 mg b.i.d., N=1): 0 n (%)
Grade ≥3 TRAE Fatigue (part 1, 0.5 mg b.i.d., N=1): 0 n (%)
Grade ≥3 TRAE Lymphocyte count decreased (part 1, 0.5 mg b.i.d., N=1): 0 n (%)
Grade ≥3 TRAE Muscular weakness (part 1, 0.5 mg b.i.d., N=1): 0 n (%)
Grade ≥3 TRAE Neutropenia (part 1, 0.5 mg b.i.d., N=1): 0 n (%)
Grade ≥3 TRAE Thrombocytopenia (part 1, 0.5 mg b.i.d., N=1): 0 n (%)
DLT (part 1, 0.5 mg q.d., N=1): 0 n (%)
Grade ≥3 TRAE Anemia (part 1, 0.5 mg q.d., N=1): 0 n (%)
Grade ≥3 TRAE Fatigue (part 1, 0.5 mg q.d., N=1): 0 n (%)
Grade ≥3 TRAE Lymphocyte count decreased (part 1, 0.5 mg q.d., N=1): 0 n (%)
Grade ≥3 TRAE Muscular weakness (part 1, 0.5 mg q.d., N=1): 0 n (%)
Grade ≥3 TRAE Neutropenia (part 1, 0.5 mg q.d., N=1): 0 n (%)
Grade ≥3 TRAE Thrombocytopenia (part 1, 0.5 mg q.d., N=1): 0 n (%)
DLT (part 1, 1 mg b.i.d., N=2): 0 n (%)
Grade ≥3 TRAE Anemia (part 1, 1 mg b.i.d., N=2): 1 (50) n (%)
Grade ≥3 TRAE Fatigue (part 1, 1 mg b.i.d., N=2): 0 n (%)
Grade ≥3 TRAE Lymphocyte count decreased (part 1, 1 mg b.i.d., N=2): 0 n (%)
Grade ≥3 TRAE Muscular weakness (part 1, 1 mg b.i.d., N=2): 0 n (%)
Grade ≥3 TRAE Neutropenia (part 1, 1 mg b.i.d., N=2): 0 n (%)
Grade ≥3 TRAE Thrombocytopenia (part 1, 1 mg b.i.d., N=2): 0 n (%)
DLT (part 1, 2 mg b.i.d., N=2): 0 n (%)
Grade ≥3 TRAE Anemia (part 1, 2 mg b.i.d., N=3): 0 n (%)
Grade ≥3 TRAE Fatigue (part 1, 2 mg b.i.d., N=3): 0 n (%)
Grade ≥3 TRAE Lymphocyte count decreased (part 1, 2 mg b.i.d., N=3): 0 n (%)
Grade ≥3 TRAE Muscular weakness (part 1, 2 mg b.i.d., N=3): 0 n (%)
Grade ≥3 TRAE Neutropenia (part 1, 2 mg b.i.d., N=3): 0 n (%)
Grade ≥3 TRAE Thrombocytopenia (part 1, 2 mg b.i.d., N=3): 1 (33) n (%)
DLT (part 1, 4 mg b.i.d., N=3): 0 n (%)
Grade ≥3 TRAE Anemia (part 1, 4 mg b.i.d., N=3): 1 (33) n (%)
Grade ≥3 TRAE Fatigue (part 1, 4 mg b.i.d., N=3): 1 (33) n (%)
Grade ≥3 TRAE Lymphocyte count decreased (part 1, 4 mg b.i.d., N=3): 0 n (%)
Grade ≥3 TRAE Muscular weakness (part 1, 4 mg b.i.d., N=3): 0 n (%)
Grade ≥3 TRAE Neutropenia (part 1, 4 mg b.i.d., N=3): 0 n (%)
Grade ≥3 TRAE Thrombocytopenia (part 1, 4 mg b.i.d., N=3): 1 (33) n (%)
DLT (part 1, 4 mg q.d., N=4): 0 n (%)
Grade ≥3 TRAE Anemia (part 1, 4 mg q.d., N=5): 2 (40) n (%)
Grade ≥3 TRAE Fatigue (part 1, 4 mg q.d., N=5): 0 n (%)
Grade ≥3 TRAE Lymphocyte count decreased (part 1, 4 mg q.d., N=5): 0 n (%)
Grade ≥3 TRAE Muscular weakness (part 1, 4 mg q.d., N=5): 1 (20) n (%)
Grade ≥3 TRAE Neutropenia (part 1, 4 mg q.d., N=5): 0 n (%)
Grade ≥3 TRAE Thrombocytopenia (part 1, 4 mg q.d., N=5): 0 n (%)
DLT thrombocytopenia, number of patients (part 1, 6 mg b.i.d.): 2 n
DLT (part 1, 6 mg b.i.d., N=2): 2 (100) n (%)
Grade ≥3 TRAE Anemia (part 1, 6 mg b.i.d., N=4): 1 (25) n (%)
Grade ≥3 TRAE Fatigue (part 1, 6 mg b.i.d., N=4): 0 n (%)
Grade ≥3 TRAE Lymphocyte count decreased (part 1, 6 mg b.i.d., N=4): 0 n (%)
Grade ≥3 TRAE Muscular weakness (part 1, 6 mg b.i.d., N=4): 0 n (%)
Grade ≥3 TRAE Neutropenia (part 1, 6 mg b.i.d., N=4): 0 n (%)
Grade ≥3 TRAE Thrombocytopenia (part 1, 6 mg b.i.d., N=4): 2 (50) n (%)
DLT (grade 3) neutropenia, number of patients (part 1, 6 mg q.d.): 1 n
DLT (part 1, 6 mg q.d., N=6): 1 (17) n (%)
Grade ≥3 TRAE Anemia (part 1, 6 mg q.d., N=6): 2 (33) n (%)
Grade ≥3 TRAE Fatigue (part 1, 6 mg q.d., N=6): 1 (17) n (%)
Grade ≥3 TRAE Lymphocyte count decreased (part 1, 6 mg q.d., N=6): 0 n (%)
Grade ≥3 TRAE Muscular weakness (part 1, 6 mg q.d., N=6): 0 n (%)
Grade ≥3 TRAE Neutropenia (part 1, 6 mg q.d., N=6): 1 (17) n (%)
Grade ≥3 TRAE Thrombocytopenia (part 1, 6 mg q.d., N=6): 0 n (%)
DLT (grade 3) anemia, number of patients (part 1, 8 mg q.d.): 1 n
DLT (part 1, 8 mg q.d., N=3): 1 (33) n (%)
Grade ≥3 TRAE Anemia (part 1, 8 mg q.d., N=3): 1 (33) n (%)
Grade ≥3 TRAE Fatigue (part 1, 8 mg q.d., N=3): 0 n (%)
Grade ≥3 TRAE Lymphocyte count decreased (part 1, 8 mg q.d., N=3): 1 (33) n (%)
Grade ≥3 TRAE Muscular weakness (part 1, 8 mg q.d., N=3): 0 n (%)
Grade ≥3 TRAE Neutropenia (part 1, 8 mg q.d., N=3): 0 n (%)
Grade ≥3 TRAE Thrombocytopenia (part 1, 8 mg q.d., N=3): 2 (67) n (%)
Patients reporting DLTs (part 1, 4 of 24 DLT-assessable patients): 17%
DLT grade 3 thrombocytopenia, number of patients (part 1, 6-mg b.i.d. cohort): 1 n
DLT grade 4 thrombocytopenia, number of patients (part 1, 6-mg b.i.d. cohort): 1 n
DLT (part 1, Total, N=24): 4 (17) n (%)
Grade ≥3 TRAE Fatigue (part 1, Total, N=28): 2 (7) n (%)
Grade ≥3 TRAE Lymphocyte count decreased (part 1, Total, N=28): 1 (4) n (%)
Grade ≥3 TRAE Muscular weakness (part 1, Total, N=28): 1 (4) n (%)
Grade ≥3 TRAE Neutropenia (part 1, Total, N=28): 1 (4) n (%)
Grade ≥3 TRAE Thrombocytopenia (part 1, Total, N=28): 6 (21) n (%)
Maximum tolerated dose (MTD) (part 1 dose escalation, 0.5 mg q.d. to 6 mg b.i.d.): No MTD was determined; also recorded: MTD was not identified
Dose reduction due to thrombocytopenia, patients (part 2, 6 mg q.d., 4 patients): 15%
Dose reduction due to anemia, patients (part 2, 6 mg q.d., 5 patients): 19%
Patients with ≥1 dose reduction due to AEs (part 2, 6 mg q.d., eight patients): 31%
